Data reported in ChEMBL document CHEMBL1127690, “Antiinflammatory 4,5-diarylpyrroles: synthesis and QSAR” (J Med Chem, 1994).

Experiments:
Rattus norvegicus [1] = species on record: Rattus norvegicus; experiment: Maximum tolerated dose for 12 days in long evans rats; format: functional
Rattus norvegicus [2] = species on record: Rattus norvegicus; experiment: Antiinflammatory activity against adjuvant induced arthritis in male charles river rats; format: functional
[3] = (§1) Safety assessment in car paw assay, po; format: toxicity
Rattus norvegicus [4] = experiment: Safety assessment in adjuvant induced arthritis rat model (AA),day 18,po; format: functional; conditions: 432 h
Rattus norvegicus [5] = experiment: Safety assessment in adjuvant induced arthritis rat model (AA),po; format: functional
Rattus norvegicus [6] = species on record: Rattus norvegicus; experiment: Compound was evaluated for 12 day tolerance in long evans rats; format: functional
[7] = target: T1, Polyunsaturated fatty acid 5-lipoxygenase (Rattus norvegicus, UniProt P12527); experiment: Inhibitory activity against rat basophilic leukemia 5-lipoxygenase
T1 sequence (P12527 whole entry): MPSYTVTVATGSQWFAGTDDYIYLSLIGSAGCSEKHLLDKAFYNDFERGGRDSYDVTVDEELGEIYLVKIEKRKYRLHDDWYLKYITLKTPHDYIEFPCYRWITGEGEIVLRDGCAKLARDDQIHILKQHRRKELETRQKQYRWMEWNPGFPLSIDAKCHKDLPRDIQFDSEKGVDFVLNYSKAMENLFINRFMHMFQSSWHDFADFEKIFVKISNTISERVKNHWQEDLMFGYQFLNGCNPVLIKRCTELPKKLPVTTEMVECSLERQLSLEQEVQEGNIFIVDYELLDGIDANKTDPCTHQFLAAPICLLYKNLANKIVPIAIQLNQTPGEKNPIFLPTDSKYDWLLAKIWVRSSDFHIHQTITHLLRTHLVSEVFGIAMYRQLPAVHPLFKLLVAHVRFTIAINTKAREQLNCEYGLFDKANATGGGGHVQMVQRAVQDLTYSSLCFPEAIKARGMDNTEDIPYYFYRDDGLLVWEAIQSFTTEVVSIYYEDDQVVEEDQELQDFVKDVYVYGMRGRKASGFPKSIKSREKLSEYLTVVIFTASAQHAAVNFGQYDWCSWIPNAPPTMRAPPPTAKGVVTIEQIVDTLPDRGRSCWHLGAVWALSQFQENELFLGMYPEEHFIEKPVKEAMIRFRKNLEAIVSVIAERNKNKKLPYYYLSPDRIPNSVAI

[8] = Gastrointestinal safety of a compound relative to indomethacin and piroxicam; format: ADME
Summary of the method: (§2)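 Male Sprague-Dawley rats (~165 g) received a single oral dose of drug or vehicle. Stomach and small intestine were examined for mucosal lesions under a 10× dissecting microscope in coded, randomized order. Any single lesion counted as positive. TD50 was calculated by the moving-average method.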

Rattus norvegicus [9] = species on record: Rattus norvegicus; experiment: Effective dose required for prevention of nonestablished adjuvant arthritis model wih an oral paw 18-day; format: functional; conditions: 432 h
Mus musculus [10] = species on record: Mus musculus; experiment: Activity in the mouse oral contact sensitivity model; format: functional
[11] = Cmax value at a dose of 7.1 uM/kg, iv; format: ADME, organism-based; set-up: dose 7.1 uM/kg, route intravenous; conditions: in vivo
[12] = Elimination half life at a dose of 14.3 uM/kg, po; format: ADME, organism-based; conditions: in vivo
[13] = Bioavailability at a dose of 7.1 uM/kg, iv; format: ADME, organism-based; conditions: eutheria, in vivo
[14] = Maximum blood level reached after an oral dose of 5.0 mg/kg; format: ADME, organism-based; set-up: dose 5 mg/kg, route oral; conditions: in vivo
[15] = Volume of distribution at a dose of 7.1 uM/kg, iv; format: ADME, organism-based; conditions: in vivo
[16] = TD50/ED50 value of the compound; format: functional
Summary of the method: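 Ratio of the GI lesion TD50 to the established adjuvant arthritis paw ED50, both measured orally in rats.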

[17] = Elimination half life at a dose of 7.1 uM/kg, iv; format: ADME, organism-based; conditions: in vivo
[18] = Ratio (12-day no effect/AA ED50) of the compound; format: functional
Summary of the method: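 Maximum no-effect dose from the 12-day study divided by the adjuvant arthritis ED50. […] Read-outs were mortality, pharmacologic or toxic signs, body and organ weights and gross necropsy.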

[19] = Volume of distribution at a dose of 6.3 uM/kg, iv; format: ADME, organism-based; conditions: in vivo
[20] = Cmax value at a dose of 6.3 uM/kg, iv; format: ADME, organism-based; set-up: dose 6.3 uM/kg, route intravenous; conditions: in vivo
[21] = Elimination half life at a dose of 6.3 uM/kg iv; format: ADME, organism-based; conditions: in vivo
[22] = Cmax value at a dose of 12.7 uM/kg, po; format: ADME, organism-based; set-up: dose 12.7 uM/kg, route oral; conditions: in vivo
[23] = Elimination half life at a dose of 12.7 uM/kg, po; format: ADME, organism-based; conditions: in vivo
Rattus norvegicus [24] = experiment: as §1; format: functional
Mus musculus [25] = species on record: Mus musculus; experiment: Effective dose of compound against analgesia was determined by phenylquinone writhing assay
Rattus norvegicus [26] = species on record: Rattus norvegicus; experiment: Activity in the nonestablished adjuvant-induced arthritis model; format: functional
[27] = Gastrointestinal safety of a compound relative to indomethacin and piroxicam in rats; format: ADME, organism-based; conditions: rat, in vivo; summary of the method: as §2
[28] = Volume of distribution at dose of 12.2 uM/kg, iv; format: ADME, organism-based; conditions: in vivo
[29] = Elimination half life at dose of 12.2uM/kg, po; conditions: in vivo
[30] = Maximum blood level reached after an iv dose of 12.2 uM/kg; format: ADME, organism-based; set-up: dose 12.2 uM/kg, route intravenous; conditions: in vivo
[31] = Elimination half life at dose of 12.2 uM/kg, iv; format: ADME, organism-based; conditions: in vivo
[32] = Volume of distribution at dose of 10.6 uM/kg intravenously; format: ADME, organism-based; conditions: in vivo, iv
[33] = Maximum blood level reached at dose of 10.6 uM/kg orally; format: ADME, organism-based; set-up: dose 10.6 uM/kg, route oral; conditions: in vivo, po
[34] = Elimination half life at dose of 10.6 uM/kg orally; format: ADME, organism-based; conditions: in vivo, po
[35] = Maximum blood level reached after an dose of 10.6 uM/kg intravenously; format: ADME, organism-based; set-up: dose 10.6 uM/kg, route intravenous; conditions: in vivo, iv
[36] = Elimination half life at dose of 10.6 uM/kg intravenously; format: ADME, organism-based; conditions: in vivo, iv
[37] = Elimination half life at dose of 14.7 uM/kg intravenous route; format: ADME, organism-based; conditions: in vivo
[38] = Elimination half life at dose of 14.7 uM/kg oral route; format: ADME, organism-based; conditions: in vivo
[39] = Maximum blood level reached after an oral dose of 14.7 uM/kg intravenous route; format: ADME, organism-based; conditions: in vivo
[40] = Volume of distribution at dose of 14.7 uM/kg intravenous route; format: ADME, organism-based; conditions: in vivo
[41] = Maximum blood level reached after an oral dose 14.7 uM/kg oral route; format: ADME, organism-based; set-up: dose 14.7 uM/kg, route oral; conditions: in vivo

CS(=O)(=O)c1ccc(-c2[nH]c(SC#N)cc2-c2ccc(F)cc2)cc1
Max tolerated dose (Rattus norvegicus [1]): >418 µM/kg
ED50 (Rattus norvegicus [2]): 3.9 mg/kg
ED30 [3]: 268.5 µM/kg
ED50 (Rattus norvegicus [4]; read-out: ED50): 18.8 µmol/kg
ED50 (Rattus norvegicus [5]; read-out: ED50): 10.5 µmol/kg
no-effect dose (Rattus norvegicus [6]): >418 µM/kg
IC50 [7]: 80 nM
TD50 [8]: > 335 µmol/kg
ED50 (Rattus norvegicus [9]): 7 mg/kg
ED35 (Mus musculus [10]): 8 mg/kg

CS(=O)(=O)c1ccc(-c2[nH]c(Cl)cc2-c2ccc(F)cc2)cc1
Cmax [11]: 1.4 uM l-1
half-life [12]: 348 min
ED50 (Rattus norvegicus [2]): 0.5 mg/kg
F [13]: 1
Cmax [14]: 2.3 uM l-1
Vd [15]: 9 L/kg
ED30 (Rattus norvegicus [5]): 1.43 µM/kg
TD50/ED50 [16]: 70
TD50 [8]: 100 µmol/kg
half-life [17]: 366 min

CS(=O)(=O)c1ccc(-c2[nH]c(Br)cc2-c2ccc(F)cc2)cc1
Ratio [18]: > 43
Vd [19]: 3.5 L/kg
ED50 (Rattus norvegicus [2]): 1.05 mg/kg
Cmax [20]: 2 uM l-1
ED50 (Rattus norvegicus [4]; read-out: ED50): 22.7 µmol/kg
half-life [21]: 612 min
Cmax [22]: 3 uM l-1
ED50 (Rattus norvegicus [5]; read-out: ED50): 2.55 µmol/kg
no-effect dose (Rattus norvegicus [6]): >46 µM/kg
TD50/ED50 [16]: 36
TD50 [8]: 95.9 µmol/kg
half-life [23]: 594 min

CS(=O)(=O)c1ccc(-c2[nH]c(Br)c(Cl)c2-c2ccc(F)cc2)cc1
ED50 (Rattus norvegicus [2]): 4.28 mg/kg

CS(=O)(=O)c1ccc(-c2[nH]c(C(=O)C(F)(F)F)cc2-c2ccc(F)cc2)cc1
ED50 (Rattus norvegicus [2]): 19.4 mg/kg

Cn1c(Br)c(Br)c(-c2ccc(F)cc2)c1-c1ccc(S(C)(=O)=O)cc1
ED50 (Rattus norvegicus [2]): 4.16 mg/kg

CC(C)Cc1ccc(C(C)C(=O)O)cc1 (stereo unspecified) [IBUPROFEN]
ED50 (Rattus norvegicus [2]): 100 mg/kg

CCCCC1C(=O)N(c2ccccc2)N(c2ccccc2)C1=O [PHENYLBUTAZONE]
ED50 (Rattus norvegicus [2]): 10 mg/kg

CS(=O)(=O)c1ccc(-c2[nH]c(I)cc2-c2ccc(F)cc2)cc1
ED50 (Rattus norvegicus [2]): 22 mg/kg

CS(=O)(=O)c1ccc(-c2[nH]ccc2-c2ccc(F)cc2)cc1
ED50 (Rattus norvegicus [2]): > 100 mg/kg

CS(=O)(=O)c1ccc(-c2[nH]c(S(C)(=O)=O)cc2-c2ccc(F)cc2)cc1
ED50 (Rattus norvegicus [2]): 36.6 mg/kg

CS(=O)(=O)c1ccc(-c2[nH]c(I)c(I)c2-c2ccc(F)cc2)cc1
ED50 (Rattus norvegicus [2]): 41.3 mg/kg

CS(=O)(=O)c1ccc(-c2[nH]c([N+](=O)[O-])cc2-c2ccc(F)cc2)cc1
ED50 (Rattus norvegicus [2]): 9 mg/kg

CC(=O)n1c(Br)cc(-c2ccc(F)cc2)c1-c1ccc(S(C)(=O)=O)cc1
ED50 (Rattus norvegicus [2]): 36.2 mg/kg

Cn1c(SC#N)cc(-c2ccc(F)cc2)c1-c1ccc(S(C)(=O)=O)cc1
ED50 (Rattus norvegicus [2]): > 27 mg/kg

CSc1cc(-c2ccc(F)cc2)c(-c2ccc(S(C)(=O)=O)cc2)[nH]1
Ratio [18]: > 30
Max tolerated dose (Rattus norvegicus [1]): >199 µM/kg
ED50 (Rattus norvegicus [2]): 1.8 mg/kg
ED30 (Rattus norvegicus [24]): >276 µM/kg
ED50 (Mus musculus [25]): 46.3 mg/kg
ED50 (Rattus norvegicus [4]): 69.2 µM/kg
ED50 (Rattus norvegicus [26]): 25 mg/kg
ED50 (Rattus norvegicus [5]): 4.98 µM/kg
no-effect dose (Rattus norvegicus [6]): >99 µM/kg
TD50/ED50 [16]: > 83
TD50 [27]: > 414 µmol/kg

CS(=O)(=O)c1ccc(-c2[nH]c(S(=O)(=O)O)cc2-c2ccc(F)cc2)cc1.c1ccncc1
ED50 (Rattus norvegicus [2]): 12.7 mg/kg

COc1ccc2c(c1)c(CC(=O)O)c(C)n2C(=O)c1ccc(Cl)cc1 [INDOMETHACIN]
ED50 (Rattus norvegicus [2]): 0.3 mg/kg

Cn1c(Br)cc(-c2ccc(F)cc2)c1-c1ccc(S(C)(=O)=O)cc1
ED50 (Rattus norvegicus [2]): 1.7 mg/kg
Vd [28]: 10 L/kg
half-life [29]: 258 min
Cmax [30]: 2.9 uM l-1
ED50 (Rattus norvegicus [5]; read-out: ED50): 3.43 µmol/kg
TD50/ED50 [16]: > 100
half-life [31]: 822 min
TD50 [8]: > 416 µmol/kg

Cn1c(Cl)c(Cl)c(-c2ccc(F)cc2)c1-c1ccc(S(C)(=O)=O)cc1
ED50 (Rattus norvegicus [2]): 5 mg/kg

CC(C)(C)OC(=O)n1c(Br)cc(-c2ccc(F)cc2)c1-c1ccc(S(C)(=O)=O)cc1
ED50 (Rattus norvegicus [2]): 31 mg/kg

CS(=O)(=O)c1ccc(-c2[nH]c(Br)c(Br)c2-c2ccc(F)cc2)cc1
Vd [32]: 4.3 L/kg
ED50 (Rattus norvegicus [2]): 1.94 mg/kg
Cmax [33]: 1.5 uM l-1
ED50 (Rattus norvegicus [5]; read-out: ED50): 4.1 µmol/kg
half-life [34]: 2850 min
TD50/ED50 [16]: > 113
Cmax [35]: 2.8 uM l-1
TD50 [8]: > 211 µmol/kg
half-life [36]: 1760 min

CCOC(=O)CCCCn1c(Cl)cc(-c2ccc(F)cc2)c1-c1ccc(S(C)(=O)=O)cc1
ED50 (Rattus norvegicus [2]): > 100 mg/kg

Cc1ccc(S(=O)(=O)n2c(Br)cc(-c3ccc(F)cc3)c2-c2ccc(S(C)(=O)=O)cc2)cc1
ED50 (Rattus norvegicus [2]): > 9 mg/kg

CS(=O)(=O)c1ccc(-c2[nH]c(Cl)c(Br)c2-c2ccc(F)cc2)cc1
ED50 (Rattus norvegicus [2]): 3.4 mg/kg

CS(=O)(=O)c1ccc(-c2[nH]c(F)cc2-c2ccc(F)cc2)cc1
ED50 (Rattus norvegicus [2]): 0.31 mg/kg

CS(=O)(=O)c1ccc(-c2[nH]c(Cl)c(Cl)c2-c2ccc(F)cc2)cc1
ED50 (Rattus norvegicus [2]): 1.5 mg/kg

CS(=O)(=O)c1ccc(-c2[nH]c(C#N)cc2-c2ccc(F)cc2)cc1
half-life [37]: 822 min
ED50 (Rattus norvegicus [2]): 1.3 mg/kg
half-life [38]: 1040 min
ED50 (Rattus norvegicus [5]; read-out: ED50): 3.82 µmol/kg
Cmax [39]: 4.1 uM l-1
TD50/ED50 [16]: > 100
Vd [40]: 5.7 L/kg
Cmax [41]: 2.9 uM l-1
TD50 [8]: > 381 µmol/kg

CS(=O)(=O)c1ccc(-c2[nH]c(F)c(F)c2-c2ccc(F)cc2)cc1
ED50 (Rattus norvegicus [2]): 0.31 mg/kg
